“And” between values parts separate entries of the source, which are not always exact repeats. Equal entries are not always repeated.
System: HEK-293T
Assay: Multiplex assay against HEK293T
Assay type: toxicity, cell-based
Details: human
Summary of the method: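 Tubulin, mitochondrial-mass and membrane-permeability phenotypes are per cents of healthy-nucleus cells. Cells were gated by CellPathfinder machine learning into Hoechst high-intensity objects or normal cells, normal cells into healthy, pyknosed or fragmented nuclei, and pyknosed cells into mitotic or apoptotic. Before that, live cells stained at seeding with Hoechst33342, BioTracker Green Microtubule Cytoskeleton Dye, MitoTracker Red and Annexin V Alexa Fluor 680 were imaged on a CQ1 microscope at 37°C and 5% CO2 after compound addition.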

[1] = 12 h, 1 µM, compound concentration 1 uM
[2] = 12 h, 10 µM, compound concentration 10 uM
[3] = 24 h, 1 µM, compound concentration 1 uM
[4] = 24 h, 10 µM, compound concentration 10 uM
[5] = 48 h, 1 µM, compound concentration 1 uM
[6] = 48 h, 10 µM, compound concentration 10 uM

SMILES: CN1CCC(C(=O)c2cccc(NC(=O)c3c(F)cc(F)cc3F)n2)CC1
- Population Apoptotic (%) [1]: 32% and 52%
- Population Fragmented Nuclei (%) [1]: 5%
- Population Healthy Nuclei (%) [1]: 82%
- Population Hoechst High Intensity Objects (%) [1]: 8% and 7%
- Population Membrane Permeable-Phenotype (%) [1]: 0%
- Population Mitochondria Different-Phenotype (%) [1]: 51% and 59%
- Population Mitotic Cells (%) [1]: 67% and 47%
- Population Normal (%) [1]: 91% and 92%
- Population Pyknosed Nuclei (%) [1]: 11% and 12%
- Population Tubulin-Different-Phenotype (%) [1]: 31% and 20%
- Total Cell Count [1]: 396 and 352
- Population Apoptotic (%) [2]: 52% and 53%
- Population Fragmented Nuclei (%) [2]: 6%
- Population Healthy Nuclei (%) [2]: 80%
- Population Hoechst High Intensity Objects (%) [2]: 8% and 10%
- Population Membrane Permeable-Phenotype (%) [2]: 1% and 0%
- Population Mitochondria Different-Phenotype (%) [2]: 55% and 77%
- Population Mitotic Cells (%) [2]: 47% and 46%
- Population Normal (%) [2]: 91% and 89%
- Population Pyknosed Nuclei (%) [2]: 12% and 13%
- Population Tubulin-Different-Phenotype (%) [2]: 50%
- Total Cell Count [2]: 445 and 401
- Population Apoptotic (%) [3]: 26% and 42%
- Population Fragmented Nuclei (%) [3]: 11% and 8%
- Population Healthy Nuclei (%) [3]: 74% and 83%
- Population Hoechst High Intensity Objects (%) [3]: 4% and 3%
- Population Membrane Permeable-Phenotype (%) [3]: 0%
- Population Mitochondria Different-Phenotype (%) [3]: 30% and 39%
- Population Mitotic Cells (%) [3]: 73% and 57%
- Population Normal (%) [3]: 95% and 96%
- Population Pyknosed Nuclei (%) [3]: 13% and 7%
- Population Tubulin-Different-Phenotype (%) [3]: 20% and 17%
- Total Cell Count [3]: 504 and 478
- Population Apoptotic (%) [4]: 25% and 52%
- Population Fragmented Nuclei (%) [4]: 10% and 8%
- Population Healthy Nuclei (%) [4]: 76% and 81%
- Population Hoechst High Intensity Objects (%) [4]: 6% and 8%
- Population Membrane Permeable-Phenotype (%) [4]: 0%
- Population Mitochondria Different-Phenotype (%) [4]: 48% and 64%
- Population Mitotic Cells (%) [4]: 75% and 47%
- Population Normal (%) [4]: 93% and 91%
- Population Pyknosed Nuclei (%) [4]: 13% and 9%
- Population Tubulin-Different-Phenotype (%) [4]: 41% and 34%
- Total Cell Count [4]: 583 and 467
- Population Apoptotic (%) [5]: 22% and 34%
- Population Fragmented Nuclei (%) [5]: 11% and 9%
- Population Healthy Nuclei (%) [5]: 80% and 84%
- Population Hoechst High Intensity Objects (%) [5]: 3%
- Population Membrane Permeable-Phenotype (%) [5]: 1%
- Population Mitochondria Different-Phenotype (%) [5]: 19% and 24%
- Population Mitotic Cells (%) [5]: 77% and 65%
- Population Normal (%) [5]: 96%
- Population Pyknosed Nuclei (%) [5]: 7% and 5%
- Population Tubulin-Different-Phenotype (%) [5]: 12% and 10%
- Total Cell Count [5]: 884 and 692
- Population Apoptotic (%) [6]: 30% and 28%
- Population Fragmented Nuclei (%) [6]: 13% and 10%
- Population Healthy Nuclei (%) [6]: 79% and 81%
- Population Hoechst High Intensity Objects (%) [6]: 4% and 7%
- Population Membrane Permeable-Phenotype (%) [6]: 0%
- Population Mitochondria Different-Phenotype (%) [6]: 35% and 42%
- Population Mitotic Cells (%) [6]: 69% and 71%
- Population Normal (%) [6]: 95% and 92%
- Population Pyknosed Nuclei (%) [6]: 7%
- Population Tubulin-Different-Phenotype (%) [6]: 23% and 25%
- Total Cell Count [6]: 803 and 671
